# Data from ChEMBL document CHEMBL1154647, “Synthesis, spectral characterization and biological evaluation of phosphorylated derivatives of galanthamine” (Eur J Med Chem, 2010).
# Test system: Brain
# Experiment: Antioxidant activity in Wistar rat brain assessed as glutathione content
# Assay type: functional
# Details: not given
# Method in brief: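 Wistar rat brain was homogenised 1:40 (w/v) in 0.1 M phosphate buffer, pH 7.4, with 1 mM EDTA. Total glutathione (GSH + GSSG) and reduced GSH were assayed spectrophotometrically from optical density, using net rate against a standard-curve slope and intercept, times a dilution factor. Homogenate protein was measured by the Lowry method.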
row,Molecule,Activity [µg/mL]
1,VITAMIN E,43.6

# Test system: Staphylococcus aureus
# Experiment: Antibacterial activity against Staphylococcus aureus at 2 mg/mL after 18 hrs by disc diffusion assay
# Assay type: functional
# Details: read-out: IZ
# Method in brief: (§1)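 Bacteria were grown in nutrient broth at 37 °C for 18 h on a rotary shaker at 150 rpm. Compounds were dissolved in DMF. Nutrient agar plates were dried at 35–36 °C for about 30 min, and test strains were spread on the surface. Discs were applied, and plates were inverted and incubated at 37 °C. A DMF blank was run.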
row,Molecule,zone of inhibition at 2000 µg/mL [mm]
1,O=C(N[C@H](CO)[C@H](O)c1ccc([N+](=O)[O-])cc1)C(Cl)Cl [CHLORAMPHENICOL],3.08

# Test system: Bacillus subtilis
# Experiment: Antibacterial activity against Bacillus subtilis at 2 mg/mL after 18 hrs by disc diffusion assay
# Assay type: functional
# Details: read-out: IZ
# Method in brief: as §1
row,Molecule,zone of inhibition at 2000 µg/mL [mm]
1,O=C(N[C@H](CO)[C@H](O)c1ccc([N+](=O)[O-])cc1)C(Cl)Cl [CHLORAMPHENICOL],2.99

# Test system: Escherichia coli
# Experiment: Antibacterial activity against Escherichia coli at 2 mg/mL after 18 hrs by disc diffusion assay
# Assay type: functional
# Details: read-out: IZ
# Method in brief: as §1
row,Molecule,zone of inhibition at 2000 µg/mL [mm]
1,O=C(N[C@H](CO)[C@H](O)c1ccc([N+](=O)[O-])cc1)C(Cl)Cl [CHLORAMPHENICOL],3.27

# Test system: Brain
# Experiment: Antioxidant activity in Wistar rat brain assessed as superoxide dismutase content
# Assay type: functional
# Details: not given
row,Molecule,Activity [µg/mL]
1,VITAMIN E,32.3

# Test system: Brain
# Experiment: Antioxidant activity in Wistar rat brain assessed as lipid peroxidation
# Assay type: functional, tissue-based
# Details: not given
row,Molecule,Activity [µg/mL]
1,VITAMIN E,82.8

# Test system: Klebsiella pneumoniae
# Experiment: Antibacterial activity against Klebsiella pneumoniae after 18 hrs
# Assay type: functional
# Details: not given
row,Molecule,MIC [µg/mL]
1,O=C(N[C@H](CO)[C@H](O)c1ccc([N+](=O)[O-])cc1)C(Cl)Cl [CHLORAMPHENICOL],0.13

# Test system: Klebsiella pneumoniae
# Experiment: Antibacterial activity against Klebsiella pneumoniae at 2 mg/mL after 18 hrs by disc diffusion assay
# Assay type: functional
# Details: read-out: IZ
# Method in brief: as §1
row,Molecule,zone of inhibition at 2000 µg/mL [mm]
1,O=C(N[C@H](CO)[C@H](O)c1ccc([N+](=O)[O-])cc1)C(Cl)Cl [CHLORAMPHENICOL],4.02

# Test system: Escherichia coli
# Experiment: Antibacterial activity against Escherichia coli after 18 hrs
# Assay type: functional
# Details: not given
row,Molecule,MIC [µg/mL]
1,O=C(N[C@H](CO)[C@H](O)c1ccc([N+](=O)[O-])cc1)C(Cl)Cl [CHLORAMPHENICOL],0.25

# Test system: Klebsiella pneumoniae
# Experiment: Antibacterial activity against Klebsiella pneumoniae at 1 mg/mL after 18 hrs by disc diffusion assay
# Assay type: functional
# Details: read-out: IZ
# Method in brief: as §1
row,Molecule,zone of inhibition at 1000 µg/mL [mm]
1,O=C(N[C@H](CO)[C@H](O)c1ccc([N+](=O)[O-])cc1)C(Cl)Cl [CHLORAMPHENICOL],3.62

# Test system: Staphylococcus aureus
# Experiment: Antibacterial activity against Staphylococcus aureus after 18 hrs
# Assay type: functional
# Details: not given
row,Molecule,MIC [µg/mL]
1,O=C(N[C@H](CO)[C@H](O)c1ccc([N+](=O)[O-])cc1)C(Cl)Cl [CHLORAMPHENICOL],0.2

# Test system: Brain
# Experiment: Antioxidant activity in Wistar rat brain assessed as catalase content
# Assay type: functional
# Details: not given
row,Molecule,Activity [µg/mL]
1,VITAMIN E,403

# Test system: Escherichia coli
# Experiment: Antibacterial activity against Escherichia coli at 1 mg/mL after 18 hrs by disc diffusion assay
# Assay type: functional
# Details: read-out: IZ
# Method in brief: as §1
row,Molecule,zone of inhibition at 1000 µg/mL [mm]
1,O=C(N[C@H](CO)[C@H](O)c1ccc([N+](=O)[O-])cc1)C(Cl)Cl [CHLORAMPHENICOL],2.02

# Test system: Bacillus subtilis
# Experiment: Antibacterial activity against Bacillus subtilis at 1 mg/mL after 18 hrs by disc diffusion assay
# Assay type: functional
# Details: read-out: IZ
# Method in brief: as §1
row,Molecule,zone of inhibition at 1000 µg/mL [mm]
1,O=C(N[C@H](CO)[C@H](O)c1ccc([N+](=O)[O-])cc1)C(Cl)Cl [CHLORAMPHENICOL],1.02

# Test system: Bacillus subtilis
# Experiment: Antibacterial activity against Bacillus subtilis after 18 hrs
# Assay type: functional
# Details: not given
row,Molecule,MIC [µg/mL]
1,O=C(N[C@H](CO)[C@H](O)c1ccc([N+](=O)[O-])cc1)C(Cl)Cl [CHLORAMPHENICOL],0.15

# Test system: Staphylococcus aureus
# Experiment: Antibacterial activity against Staphylococcus aureus at 1 mg/mL after 18 hrs by disc diffusion assay
# Assay type: functional
# Details: read-out: IZ
# Method in brief: as §1
row,Molecule,zone of inhibition at 1000 µg/mL [mm]
1,O=C(N[C@H](CO)[C@H](O)c1ccc([N+](=O)[O-])cc1)C(Cl)Cl [CHLORAMPHENICOL],2.67
